Activity calls are given as the source filed them. No cut-off for these calls is given here.
What was measured:
[1] = Inhibition of rat recombinant Rab geranylgeranyltransferase by SDS-PAGE end point assay
In short: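 End-point transfer of fluorescent prenyl analogues (NBD-GPP or NBD-FPP) to protein substrates was run for 10 min at varied inhibitor concentrations. Substrates were GST-KiRas for FTase, GST-RhoA for GGTase-I and Rab7 for RabGGTase. Reactions were quenched with SDS sample buffer and run on SDS-PAGE. Fluorescent bands were quantified by densitometry.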

[2] = Displacement of Mant-FPP from rat recombinant Rab geranylgeranyltransferase by co-titration based fluorescence assay
In short: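 RabGGTase was titrated into 300 nM Mant-FPP at several fixed inhibitor concentrations. Apparent Kd of Mant-FPP was obtained at each inhibitor level by quadratic fitting. Linear versus hyperbolic dependence of apparent Kd on inhibitor concentration was taken as competitive versus partially competitive binding.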

Rattus norvegicus = organism: Rattus norvegicus; experiment: Displacement of NBD-FPP from rat recombinant Rab geranylgeranyltransferase by fluorescence titration
In short: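 Displacement titration: 400 nM NBD-FPP was pre-equilibrated with 550 nM RabGGTase. Inhibitor was added stepwise in 1 or 5 μM increments while NBD fluorescence was monitored. The end point was controlled by a final addition of GGPP to 4 μM.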

[3] = test system: COS-7 (Chlorocebus aethiops); experiment: Inhibition of recombinant Rab geranylgeranyltransferase expressed in COS-7 cells assessed as inhibition of geranylgeranylation of EYFP-Rab7 protein by Western blot; parameters: concentration or dose not given beside the values; settings: dose or concentration not given here
[4] = Inhibition of rat recombinant Rab geranylgeranyltransferase iin presence of canine Rab7 and rat REP1 by NBD-FPP based continuous fluorimetric assay
In short: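 Continuous fluorometric assay in 96/384-well format: 3 μM Rab7, 3 μM REP1, 9 μM NBD-FPP and 400 nM RabGGTase, with or without inhibitor. IC50 was calculated from three independent measurements.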

[5] = test system: COS-7 (Chlorocebus aethiops); experiment: Cytotoxicity in monkey COS-7 cells at 100 uM; settings: COS-7, 100 µM
[6] = test system: COS-7 (Chlorocebus aethiops); experiment: Inhibition of recombinant Rab geranylgeranyltransferase expressed in COS-7 cells assessed as inhibition of geranylgeranylation of EYFP-Rab7 protein at 10 to 100 uM by Western blot relative to compactin
[7] = target: protein farnesyltransferase (Rattus norvegicus); experiment: Inhibition of rat recombinant FTase by SDS-PAGE end point assay
[8] = target: geranylgeranyltransferase type-I (Rattus norvegicus); experiment: Inhibition of rat recombinant GGTase-1 by SDS-PAGE end point assay

Row | IC50 [1] [µM] | Ki [2] [µM] | Activity (Rattus norvegicus) | IC50 [4] [µM] | IC50 [7] [µM] | IC50 [8] [µM] | Compound | inhibition [3] [%] | Activity [5] | Activity [6]
1 | 14 | 5.3 | Active | 8.1 | 13 | 6.9 | O=C(CNC(=O)[C@H](Cc1c[nH]cn1)NC(=O)c1coc(-c2ccccc2)n1)N[C@@H](Cc1cn(C(c2ccccc2)(c2ccccc2)c2ccccc2)cn1)C(=O)O | 70 | Non-toxic | Dose-dependent effect
2 | 4.3 | 2.8 | Active | 6.3 | > 100 | > 100 | CCCCCCCCCCC(=O)N[C@@H](Cc1ccc(O)cc1)C(=O)N[C@@H](Cc1c[nH]cn1)C(=O)N[C@@H](Cc1ccc(O)cc1)C(=O)N(C)CCc1ccccn1 | 70 | Non-toxic | Dose-dependent effect

Source: ChEMBL document CHEMBL1153722, “Design, synthesis, and characterization of peptide-based rab geranylgeranyl transferase inhibitors” (J Med Chem, 2009)
